Activity calls are given as the source filed them. No cut-off for these calls is given here.

The target in test [1] is Calcium/calmodulin-dependent protein kinase type 1 (Homo sapiens) (UniProt Q14012). Briefly: Inhibition of CaMK1alpha Lys1 labeling site harbouring LVAIKCIAK in human A-375 cells at 5 uM by KiNativ Profiling analysis relative to control. It counts as cell-based. The gist of the method:
(§1)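 Intact A375 melanoma cells were treated with compound at 5 or 0.5 μM, then lysed. Lysate kinases were labeled with a lysine-reactive ATP or ADP-biotin probe (KiNativ). Inhibition is read as protection of each kinase labeling site from probe labeling.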

Test [2] has as its target Cyclin-dependent kinase 2 (Homo sapiens) (UniProt P24941). As to the kind of experiment: Inhibition of CDK2 Lys1 labeling site in human A-375 cells at 5 uM by KiNativ Profiling analysis relative to control. It counts as cell-based. In short, it runs like this:
as §1

For test [3], the target named is Cyclin-dependent kinase 9 (Homo sapiens) (UniProt P50750). As to the kind of experiment: Inhibition of CDK9 Lys2 labeling site in human A-375 cells at 5 uM by KiNativ Profiling analysis relative to control. It counts as cell-based. The gist of the method:
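Live A375 melanoma cells were treated with compound at 5 or 0.5 μM. The cells were then lysed, and the lysates were labeled with a lysine-reactive ATP or ADP-biotin acyl probe (KiNativ). Inhibition is the compound's protection of each kinase labeling-site peptide from probe labeling, relative to untreated control.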

Test [4] deals with MAP/microtubule affinity-regulating kinase 3 (Homo sapiens) (UniProt P27448). As to the kind of experiment: Inhibition of MARK3 Lys2 labeling site in human A-375 cells at 5 uM by KiNativ Profiling analysis relative to control. The class given is cell-based.
The target in test [5] is 5'-AMP-activated protein kinase catalytic subunit alpha-1 (Homo sapiens) (UniProt Q13131). As to the kind of experiment: Inhibition of AMPKa1 ATP Loop labeling site in human A-375 cells at 0.5 uM by KiNativ Profiling analysis relative to control. The class given is cell-based. In short, it runs like this:
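Live A375 melanoma cells were treated with compound at 5 or 0.5 μM, then lysed. The lysates were labeled with a lysine-reactive ATP or ADP-biotin probe. Kinase protection from probe labeling was measured by KiNativ.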

Test [6] concerns the target RAC-gamma serine/threonine-protein kinase (Homo sapiens) (UniProt Q9Y243). As to the kind of experiment: Inhibition of AKT3 ATP Loop labeling site in human A-375 cells at 0.05 uM by KiNativ Profiling analysis relative to control. The class given is cell-based.
The target in test [7] is Calcium/calmodulin-dependent protein kinase type II subunit gamma (Homo sapiens) (UniProt Q13555). Briefly: Inhibition of CaMK2g Lys1 labeling site harbouring KTSTQEYAAKIINTKK in human A-375 cells at 0.05 uM by KiNativ Profiling analysis relative to control. It counts as cell-based.
The target of test [8] is Epidermal growth factor receptor (Homo sapiens) (UniProt P00533). Briefly: Inhibition of EGFR ACT labeling site harbouring LLGAEEKEYHAEGGKVPIK in human A-375 cells at 0.05 uM by KiNativ Profiling analysis relative to control. The class given is cell-based.
For test [9], the target named is Tyrosine-protein kinase Fer (Homo sapiens, UniProt P16591). Briefly: Inhibition of FER Lys1 labeling site harbouring TSVAVKTCKEDLPQELKin human A-375 cells at 0.05 uM by KiNativ Profiling analysis relative to control. The class given is cell-based.
The target in test [10] is Serine/threonine-protein kinase MRCK beta (Homo sapiens) (UniProt Q9Y5S2). As to the kind of experiment: Inhibition of MRCKb in human A-375 cells at 0.05 uM by KiNativ Profiling analysis relative to control. The class given is cell-based.
The target in test [11] is T1, Serine/threonine-protein kinase Nek9 (Homo sapiens) (UniProt Q8TD19).
T1 sequence (whole entry): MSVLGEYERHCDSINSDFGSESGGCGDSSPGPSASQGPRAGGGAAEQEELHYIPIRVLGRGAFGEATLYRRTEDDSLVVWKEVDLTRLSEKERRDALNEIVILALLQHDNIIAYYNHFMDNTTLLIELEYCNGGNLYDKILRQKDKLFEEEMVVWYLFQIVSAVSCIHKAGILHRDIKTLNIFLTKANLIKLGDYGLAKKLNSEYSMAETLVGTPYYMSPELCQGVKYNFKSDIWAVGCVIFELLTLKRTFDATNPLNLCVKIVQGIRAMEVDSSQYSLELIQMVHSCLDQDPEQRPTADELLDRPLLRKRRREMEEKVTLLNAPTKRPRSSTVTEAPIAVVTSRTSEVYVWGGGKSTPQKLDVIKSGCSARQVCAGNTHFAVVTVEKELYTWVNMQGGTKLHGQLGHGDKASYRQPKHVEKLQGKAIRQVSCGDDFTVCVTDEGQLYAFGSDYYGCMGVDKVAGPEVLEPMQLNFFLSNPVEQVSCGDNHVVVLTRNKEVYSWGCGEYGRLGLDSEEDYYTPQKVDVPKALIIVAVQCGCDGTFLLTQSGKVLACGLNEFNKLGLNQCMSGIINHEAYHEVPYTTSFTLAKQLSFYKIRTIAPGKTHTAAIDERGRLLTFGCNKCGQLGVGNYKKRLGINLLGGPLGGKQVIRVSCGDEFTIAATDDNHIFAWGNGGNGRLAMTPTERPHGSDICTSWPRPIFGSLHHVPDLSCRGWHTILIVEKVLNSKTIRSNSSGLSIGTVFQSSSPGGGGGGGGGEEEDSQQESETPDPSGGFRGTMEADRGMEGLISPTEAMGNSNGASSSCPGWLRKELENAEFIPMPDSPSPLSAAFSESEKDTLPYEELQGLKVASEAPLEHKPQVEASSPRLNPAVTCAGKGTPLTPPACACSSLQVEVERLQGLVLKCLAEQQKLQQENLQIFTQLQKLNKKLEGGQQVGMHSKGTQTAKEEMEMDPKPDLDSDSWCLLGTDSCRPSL
As to the kind of experiment: Inhibition of NEK9 ACT labeling site in human A-375 cells at 0.05 uM by KiNativ Profiling analysis relative to control. It counts as cell-based.

For test [12], the target named is 3-phosphoinositide-dependent protein kinase 1 (Homo sapiens) (UniProt O15530). Briefly: Inhibition of PDK1 Protein Kinase Domain in human A-375 cells at 5 uM by KiNativ Profiling analysis relative to control.
Another test deals with GEN2.2. Briefly: Inhibition of CL097 induced IKKalpha/beta phosphorylation level in human GEN2.2 cells at 1 uM preincubated with compound for 1 hr followed by CL097 stimulation and measured after 30 mins by Western blot analysis. It counts as functional, cell-based.
For test [13], the target named is Serine/threonine-protein kinase mTOR (Homo sapiens) (UniProt P42345). Briefly: Inhibition of FRAP ATP labeling site in human Huh-7 cells at 1 uM by KiNativ Profiling analysis relative to control. It counts as cell-based.

Sequence of Cyclin-dependent kinase 9 (Homo sapiens) (P50750 whole entry): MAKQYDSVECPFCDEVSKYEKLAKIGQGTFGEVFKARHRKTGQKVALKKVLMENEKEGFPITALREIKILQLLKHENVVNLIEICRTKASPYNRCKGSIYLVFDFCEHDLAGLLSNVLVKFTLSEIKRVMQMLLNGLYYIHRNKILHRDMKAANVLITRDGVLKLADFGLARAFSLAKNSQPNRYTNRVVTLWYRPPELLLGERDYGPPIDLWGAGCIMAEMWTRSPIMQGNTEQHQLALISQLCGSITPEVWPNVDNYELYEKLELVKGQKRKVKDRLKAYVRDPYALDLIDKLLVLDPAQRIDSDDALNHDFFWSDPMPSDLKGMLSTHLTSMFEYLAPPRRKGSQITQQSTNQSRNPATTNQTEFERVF
Sequence of Calcium/calmodulin-dependent protein kinase type II subunit gamma (Homo sapiens) (Q13555 whole entry): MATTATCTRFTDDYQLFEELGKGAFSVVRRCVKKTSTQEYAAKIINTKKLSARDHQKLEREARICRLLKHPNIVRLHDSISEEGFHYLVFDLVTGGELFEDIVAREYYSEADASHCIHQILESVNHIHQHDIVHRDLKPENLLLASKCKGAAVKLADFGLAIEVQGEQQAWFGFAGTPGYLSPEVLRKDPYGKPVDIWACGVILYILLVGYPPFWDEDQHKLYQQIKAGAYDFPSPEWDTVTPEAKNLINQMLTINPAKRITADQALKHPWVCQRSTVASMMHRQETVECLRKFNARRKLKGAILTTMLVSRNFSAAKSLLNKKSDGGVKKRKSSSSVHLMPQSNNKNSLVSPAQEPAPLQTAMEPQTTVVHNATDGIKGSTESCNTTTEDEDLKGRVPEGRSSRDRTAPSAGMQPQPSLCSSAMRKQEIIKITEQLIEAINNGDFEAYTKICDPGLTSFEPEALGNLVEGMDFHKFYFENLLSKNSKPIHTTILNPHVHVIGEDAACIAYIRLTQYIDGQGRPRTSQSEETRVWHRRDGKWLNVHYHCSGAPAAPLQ
Sequence of 5'-AMP-activated protein kinase catalytic subunit alpha-1 (Homo sapiens) (Q13131 whole entry, looked up): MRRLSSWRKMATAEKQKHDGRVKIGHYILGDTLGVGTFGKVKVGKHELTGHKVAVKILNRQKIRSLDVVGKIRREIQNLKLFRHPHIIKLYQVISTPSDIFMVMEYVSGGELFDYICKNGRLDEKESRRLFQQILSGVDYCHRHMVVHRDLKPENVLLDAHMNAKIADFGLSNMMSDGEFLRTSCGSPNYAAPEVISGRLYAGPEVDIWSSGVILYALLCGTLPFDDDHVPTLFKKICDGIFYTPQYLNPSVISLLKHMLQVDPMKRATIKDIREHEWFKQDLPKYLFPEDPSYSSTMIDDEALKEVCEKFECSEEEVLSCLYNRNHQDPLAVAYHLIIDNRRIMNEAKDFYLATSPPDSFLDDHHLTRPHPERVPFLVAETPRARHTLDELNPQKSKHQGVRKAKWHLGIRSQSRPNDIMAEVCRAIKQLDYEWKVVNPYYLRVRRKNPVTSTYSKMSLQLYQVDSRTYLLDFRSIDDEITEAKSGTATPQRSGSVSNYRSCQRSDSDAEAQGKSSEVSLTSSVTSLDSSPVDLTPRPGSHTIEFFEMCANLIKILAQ
Sequence of Calcium/calmodulin-dependent protein kinase type 1 (Homo sapiens) (Q14012 whole entry, looked up): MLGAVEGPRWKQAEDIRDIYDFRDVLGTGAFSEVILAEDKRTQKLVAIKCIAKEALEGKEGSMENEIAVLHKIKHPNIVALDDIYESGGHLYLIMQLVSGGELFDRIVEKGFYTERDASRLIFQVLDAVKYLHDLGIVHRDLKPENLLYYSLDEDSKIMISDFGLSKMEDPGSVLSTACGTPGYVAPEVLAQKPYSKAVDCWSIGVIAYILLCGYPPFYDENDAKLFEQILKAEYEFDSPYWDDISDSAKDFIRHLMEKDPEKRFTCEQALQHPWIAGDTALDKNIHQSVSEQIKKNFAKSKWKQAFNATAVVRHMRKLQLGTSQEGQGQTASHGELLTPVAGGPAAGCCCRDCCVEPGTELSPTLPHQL
Sequence of Epidermal growth factor receptor (Homo sapiens) (P00533 whole entry): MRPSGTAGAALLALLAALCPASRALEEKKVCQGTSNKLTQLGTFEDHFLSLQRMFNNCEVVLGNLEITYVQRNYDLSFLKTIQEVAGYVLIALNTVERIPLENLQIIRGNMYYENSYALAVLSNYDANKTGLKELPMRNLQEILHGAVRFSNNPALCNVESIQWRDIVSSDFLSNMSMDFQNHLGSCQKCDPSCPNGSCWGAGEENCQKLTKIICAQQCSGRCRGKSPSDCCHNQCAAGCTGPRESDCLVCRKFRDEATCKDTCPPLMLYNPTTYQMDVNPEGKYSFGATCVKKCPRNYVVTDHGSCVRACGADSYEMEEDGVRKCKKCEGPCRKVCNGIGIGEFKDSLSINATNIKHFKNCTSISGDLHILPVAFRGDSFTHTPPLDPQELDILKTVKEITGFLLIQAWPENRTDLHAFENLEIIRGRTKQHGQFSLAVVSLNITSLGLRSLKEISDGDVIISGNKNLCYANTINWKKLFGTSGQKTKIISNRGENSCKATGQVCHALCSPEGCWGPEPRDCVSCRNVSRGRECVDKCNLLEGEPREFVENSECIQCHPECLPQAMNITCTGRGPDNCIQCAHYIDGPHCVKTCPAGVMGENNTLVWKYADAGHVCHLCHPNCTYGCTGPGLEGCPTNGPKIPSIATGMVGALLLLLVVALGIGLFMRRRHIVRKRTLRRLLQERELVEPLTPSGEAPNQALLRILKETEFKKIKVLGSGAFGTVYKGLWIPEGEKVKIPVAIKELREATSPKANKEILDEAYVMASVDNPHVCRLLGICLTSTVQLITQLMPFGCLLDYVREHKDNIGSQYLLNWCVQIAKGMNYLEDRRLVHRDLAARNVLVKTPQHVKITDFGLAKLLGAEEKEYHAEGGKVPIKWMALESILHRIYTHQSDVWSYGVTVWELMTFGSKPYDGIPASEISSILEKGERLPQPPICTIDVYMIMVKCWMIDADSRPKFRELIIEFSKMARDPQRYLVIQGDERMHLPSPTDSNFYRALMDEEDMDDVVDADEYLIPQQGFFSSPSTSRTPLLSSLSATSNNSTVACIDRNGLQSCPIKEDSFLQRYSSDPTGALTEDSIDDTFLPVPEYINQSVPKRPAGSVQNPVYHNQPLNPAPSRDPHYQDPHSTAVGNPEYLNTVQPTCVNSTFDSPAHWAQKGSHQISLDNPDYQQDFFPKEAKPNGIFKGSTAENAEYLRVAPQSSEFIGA
Sequence of Serine/threonine-protein kinase MRCK beta (Homo sapiens) (Q9Y5S2 whole entry): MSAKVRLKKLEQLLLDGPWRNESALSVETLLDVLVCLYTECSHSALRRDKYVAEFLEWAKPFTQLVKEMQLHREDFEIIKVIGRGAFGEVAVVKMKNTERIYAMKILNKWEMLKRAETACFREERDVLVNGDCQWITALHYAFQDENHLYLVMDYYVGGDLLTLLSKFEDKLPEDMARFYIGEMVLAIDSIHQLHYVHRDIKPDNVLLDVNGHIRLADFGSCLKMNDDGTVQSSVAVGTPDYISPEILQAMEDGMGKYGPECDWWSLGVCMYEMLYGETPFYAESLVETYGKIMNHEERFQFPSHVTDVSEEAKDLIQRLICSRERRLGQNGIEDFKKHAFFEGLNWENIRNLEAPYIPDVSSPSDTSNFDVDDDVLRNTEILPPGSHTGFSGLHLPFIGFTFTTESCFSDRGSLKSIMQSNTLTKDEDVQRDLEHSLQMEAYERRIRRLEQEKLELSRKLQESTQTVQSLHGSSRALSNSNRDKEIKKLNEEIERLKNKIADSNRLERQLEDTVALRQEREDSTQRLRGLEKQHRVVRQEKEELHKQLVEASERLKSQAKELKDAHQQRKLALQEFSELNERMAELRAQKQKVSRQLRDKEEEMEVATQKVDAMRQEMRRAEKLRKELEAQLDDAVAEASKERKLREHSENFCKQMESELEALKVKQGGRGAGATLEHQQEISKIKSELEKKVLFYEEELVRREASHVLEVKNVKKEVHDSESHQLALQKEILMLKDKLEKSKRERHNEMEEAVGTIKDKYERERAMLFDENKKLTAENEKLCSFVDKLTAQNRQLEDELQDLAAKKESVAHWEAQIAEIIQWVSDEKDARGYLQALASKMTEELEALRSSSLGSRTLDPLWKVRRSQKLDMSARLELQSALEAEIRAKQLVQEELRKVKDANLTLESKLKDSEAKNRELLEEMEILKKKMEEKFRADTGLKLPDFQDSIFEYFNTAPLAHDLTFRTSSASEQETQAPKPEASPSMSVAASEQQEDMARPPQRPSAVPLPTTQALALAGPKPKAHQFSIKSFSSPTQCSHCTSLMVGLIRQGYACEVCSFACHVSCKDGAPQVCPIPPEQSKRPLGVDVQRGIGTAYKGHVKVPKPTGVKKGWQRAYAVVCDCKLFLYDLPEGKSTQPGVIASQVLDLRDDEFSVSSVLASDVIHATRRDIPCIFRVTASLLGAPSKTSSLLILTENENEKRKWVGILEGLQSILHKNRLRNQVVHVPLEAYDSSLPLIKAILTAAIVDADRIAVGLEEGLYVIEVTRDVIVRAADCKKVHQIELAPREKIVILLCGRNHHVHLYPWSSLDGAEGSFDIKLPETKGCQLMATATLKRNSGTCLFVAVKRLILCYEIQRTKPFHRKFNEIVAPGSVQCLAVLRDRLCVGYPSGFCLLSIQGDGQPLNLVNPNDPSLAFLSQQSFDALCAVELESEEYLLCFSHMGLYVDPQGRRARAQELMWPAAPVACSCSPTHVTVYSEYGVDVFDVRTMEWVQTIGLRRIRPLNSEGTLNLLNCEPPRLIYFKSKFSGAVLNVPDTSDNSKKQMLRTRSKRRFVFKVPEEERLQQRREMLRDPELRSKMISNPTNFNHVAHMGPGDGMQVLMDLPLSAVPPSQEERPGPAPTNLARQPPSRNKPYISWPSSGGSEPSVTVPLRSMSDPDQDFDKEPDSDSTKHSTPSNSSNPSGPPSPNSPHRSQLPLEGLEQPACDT

Consider `CCN1CCN(Cc2ccc(NC(=O)c3ccc(C)c(/C=C/c4cnc5[nH]ccc5c4OC)c3)cc2C(F)(F)F)CC1`, for which the inhibition in test [1] was 31.9%; in test [2], 17.6%; in test [3] it was 1.2%; in test [4] it was 8.9%; in test [5], -2.7%; in test [6], 20.9%. Besides, the inhibition in test [7] was 14.5%; in [8], -6.7%; in test [9] it was 2.6%; in [10] it was 12.1%; in test [11], -4.6%; in test [12] it was 15.8%.
`CNc1cc(Oc2cc(C(=O)Nc3cc(-n4cnc(C)c4)cc(C(F)(F)F)c3)ccc2C)ncn1`: in the test on GEN2.2, the inhibition entry is “inactive”.
Regarding `CCN1CCN(Cc2ccc(NC(=O)c3ccc(C)c(Oc4ccnc5[nH]ccc45)c3)cc2C(F)(F)F)CC1`, the inhibition entry in the test on GEN2.2 is “Active”. Also, the inhibition is 91.8% in test [1]; 37.3% in test [2]; 19.2% in [3]; 7.8% in test [4]; -0.8% in test [5]; -3.9% in test [6]. Besides, the inhibition in test [7] was 16.6%; in test [8], 17.5%; in [9], 64.6%; in test [10], -8.8%; in test [11], 8.1%; in test [12], 9%. Also, in test [13], the inhibition result was “inactive”.
For `CNc1cc(Oc2cc(C(=O)Nc3cc(N4CCN(C)CC4)cc(C(F)(F)F)c3)ccc2C)ncn1`, the inhibition in test [13] stood at 26.5%.

These data come from ChEMBL document CHEMBL5696442, “Discovery of type II inhibitors of TGFβ-activated kinase 1 (TAK1) and mitogen-activated protein kinase kinase kinase kinase 2 (MAP4K2)” (J Med Chem, 2015).
